Source: ChEMBL document CHEMBL1158479, “Synthesis and preliminary in vitro biological evaluation of 4-[(4-hydroxyphenyl)sulfanyl]but-3-en-2-one, a 4-mercaptophenol derivative designed as a novel bifunctional antimelanoma agent” (J Med Chem, 2009)
Values belong to the molecule of their own block, whether it stands above or below them.

Tests used:
[1] = Cytotoxicity against mouse B16-F1 cells at 100 uM after 48 hrs by MTT assay relative to control in presence of 1-phenyl-2-thiourea; type: functional
[2] = Cytotoxicity against mouse B16-F1 cells at 100 uM after 48 hrs by MTT assay relative to control in presence of N-acetyl-L-cysteine; type: functional
[3] = Cytotoxicity against mouse B16-F1 cells at 100 uM after 48 hrs by MTT assay relative to control; type: functional
[4] = Cytotoxicity against mouse B16-F1 cells after 48 hrs by MTT assay; type: functional, cell-based
[5] = system: glutathione S-transferase; experiment: Stability assessed as half life at pH 7.4 in presence of rat glutathione S-transferase in liver cytosol; type: physicochemical
Outline: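 The GSH reaction was run at pH 7.4 with and without rat liver cytosol, which served as the glutathione S-transferase source. t1/2 was derived from the time course of reaction with GSH.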

[6] = system: glutathione S-transferase; experiment: Stability assessed as half life in presence of rat glutathione S-transferase; type: ADME
[7] = system: glutathione S-transferase; experiment: Stability assessed as half life at pH 8 in presence of rat glutathione S-transferase; type: ADME
[8] = system: glutathione S-transferase; experiment: Stability assessed as half life at pH 7.4 in presence of rat glutathione S-transferase; type: ADME
[9] = substrate: O=C(O)CCSc1ccc(O)cc1; experiment: (§1) Ratio of Kcat to Km of mushroom tyrosinase; conditions: Agaricus bisporus
Outline: (§2)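 Mushroom tyrosinase kinetics were run by measuring the initial rate of enzyme-catalyzed o-quinone formation over increasing substrate concentrations. Km and Vmax were derived from these rates, and kcat and kcat/Km were calculated from them.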

[10] = substrate: COc1ccc(O)cc1; experiment: as §1; conditions: Agaricus bisporus; outline: as §2
[11] = substrate: O=C(O)CSc1ccc(O)cc1; experiment: as §1; conditions: Agaricus bisporus; outline: as §2
[12] = substrate: O=C(O)CCSc1ccc(O)cc1; experiment: (§3) Activity of mushroom tyrosinase assessed as o-quinone formation; conditions: Agaricus bisporus; outline: as §2
[13] = substrate: COc1ccc(O)cc1; experiment: as §3; conditions: Agaricus bisporus; outline: as §2
[14] = substrate: O=C(O)CSc1ccc(O)cc1; experiment: as §3; conditions: Agaricus bisporus; outline: as §2

Molecule: COc1ccc(O)cc1 [MEQUINOL]
Activity [1]: 78.7%
Activity [2]: 60%
Activity [3]: 61.3%

half-life [5]: < 1 min
Molecule: Oc1ccc(SSc2ccc(O)cc2)cc1
Activity [1]: 0%
IC50 [4]: 21.2 µM
Activity [2]: 22.5%
Activity [3]: 0.2%

half-life [6]: 2.2 min
half-life [7]: 6.1 min
half-life [8]: 20.5 min
Molecule: CC(=O)/C=C/Sc1ccc(O)cc1

half-life [6]: 7.24 min
half-life [7]: 18.4 min
half-life [8]: 38.6 min
Molecule: CC(=O)/C=C\Sc1ccc(O)cc1

B1: Tyrosinase (Agaricus bisporus), O42713 (protein)
chain: MSLIATVGPTGGVKNRLNIVDFVKNEKFFTLYVRSLELLQAKEQHDYSSFFQLAGIHGLPFTEWAKERPSMNLYKAGYCTHGQVLFPTWHRTYLSVLEQILQGAAIEVAKKFTSNQTDWVQAAQDLRQPYWDWGFELMPPDEVIKNEEVNITNYDGKKISVKNPILRYHFHPIDPSFKPYGDFATWRTTVRNPDRNRREDIPGLIKKMRLEEGQIREKTYNMLKFNDAWERFSNHGISDDQHANSLESVHDDIHVMVGYGKIEGHMDHPFFAAFDPIFWLHHTNVDRLLSLWKAINPDVWVTSGRNRDGTMGIAPNAQINSETPLEPFYQSGDKVWTSASLADTARLGYSYPDFDKLVGGTKELIRDAIDDLIDERYGSKPSSGARNTAFDLLADFKGITKEHKEDLKMYDWTIHVAFKKFELKESFSLLFYFASDGGDYDQENCFVGSINAFRGTAPETCANCQDNENLIQEGFIHLNHYLARDLESFEPQDVHKFLKEKGLSYKLYSRGDKPLTSLSVKIEGRPLHLPPGEHRPKYDHTQARVVFDDVAVHVIN
kcat/Km [9]: 31000
kcat/Km [10]: 5140
kcat/Km [11]: 20600
Km [12]: 31.5 µM
kcat [12]: 0.972 s⁻¹
Km [13]: 46.8 µM
kcat [13]: 0.24 s⁻¹
Km [14]: 22.4 µM
kcat [14]: 0.461 s⁻¹
